Source: PubChem BioAssay
OX1R antag-1 = OX1R (HCRTR1) antagonists, primary screen, fluorescence, CHO/OX1R cells, Fluo-8 calcium, orexin A. Fluo-8 calcium fluorescence. Orexin/Hypocretin receptor type 1 (Homo sapiens), O43613. hit rate 0.43% among 330,000. inhibition, % at 5 µM. AID 434989, 2010;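 active = inhibition above its plate's threshold, mean inhibition of all tested compounds on the plate plus 3 SD, cut at about 37% in these data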;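 also: 0% = orexin A challenge wells and 100% = SB-334867-A antagonist wells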
TRPML3 agonist = human TRPML3 channel agonists, primary screen, cell-based, HEK293 TRPML3-YFP, Fluo-8 calcium fluorescence, 3 µM. Mucolipin-3 (Homo sapiens), Q8TDD5. 100% = the carbachol control signal. activation, % at 3 µM. hit rate 0.29% among 220,000. AID 1448, 2008;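 active = activation above its plate's cutoff, the mean activation of the plate's test wells plus 3 SD, cut at about 12% in these data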;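 also: 0% = DMSO only wells and 100% = carbachol wells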
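Material: TRPML3-YFP stable HEK293 cells | Dosing: One concentration, 3 µM nominal, 0.3% DMSO | Timing: 125 s total fluorescence read per well | Technique: Fluo-8 calcium dye fluorescence, ex 470-495, em 515-575 nm | Measure: Percent activation from peak-to-basal fluorescence ratio, scaled between DMSO and carbachol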
CHO parental Ca = ATP-evoked calcium signal inhibitors, parental CHO, primary screen, counter-screen for OX1R antagonist project, cell-based, fluorescence, Fluo-8 calcium dye. parental CHO-K1, ATP-induced calcium, Fluo-8 fluorescence. hit rate 0.63% among 330,000. inhibition, % at 5.6 µM;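 active = inhibition above that plate's mean sample inhibition plus 3 SD, cut at about 26% in these data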;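 also: 0% = ATP-challenged DMSO wells and 100% = DMSO wells without ATP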
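Assay system: untransfected parental CHO cell line. Also added: ATP agonist challenge. Dosing: one dose, 5.6 µM nominal. Measured by: Fluo-8 fluorescence. Read-out: % inhibition. Benchmarks: ATP wells versus no-ATP DMSO wells. Repeats: no replicates.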
zfTRPN1 agonist = zebrafish TRPN1 channel agonists, primary screen, cell-based, HEK293, calcium fluorescence; HEK293 zebrafish TRPN1-YFP, Fluo-8 calcium fluorescence; 100% = response to 87 µM carbachol; activation, % at 3 µM; hit rate 0.18% among 220,000;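 active = activation above its plate's cutoff, the mean activation of test wells on that plate plus 3 SD, cut at about 19% in these data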;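 also: 0% = DMSO alone and 100% = 87 µM carbachol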
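Material – zebrafish TRPN1-YFP in HEK293 cells · Doses – 3 µM single point · Schedule – dye 1 h 37 °C plus 30 min RT · Signal – Fluo-8 calcium fluorescence, excitation 470-495 nm, emission 515-575 nm · Read-out – % activation versus carbachol response · Control set – carbachol high, DMSO low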
OX1R antag-2 = antagonists of human orexin 1 receptor (OX1R); OX1R-expressing cells, FRET antagonist read-out; hit rate 1.8% among 330,000; inhibition, % at 6.6 µM; in the data active = inhibition mostly above about 38%, no sharp cut-off; inactive = mostly below about 40%;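 also: 0% = agonist challenge alone and 100% = reference antagonist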
GPR7 antagonist = GPR7 receptor antagonists, primary screen, cell-based, fluorescence, single concentration; inhibition, % at 4.4 µM; hit rate 1.1% among 290,000; Neuropeptides B/W receptor type 1 (Homo sapiens), P48145; GPR7-expressing cells, fluorescence antagonist assay; AID 1861, 2009; in the data active = inhibition above about 16%, passing the limit was not always enough;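 also: cells stimulated with the agonist NPW; 0% = agonist with vehicle and 100% = vehicle without agonist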
Target sequence (P48145 whole entry, looked up): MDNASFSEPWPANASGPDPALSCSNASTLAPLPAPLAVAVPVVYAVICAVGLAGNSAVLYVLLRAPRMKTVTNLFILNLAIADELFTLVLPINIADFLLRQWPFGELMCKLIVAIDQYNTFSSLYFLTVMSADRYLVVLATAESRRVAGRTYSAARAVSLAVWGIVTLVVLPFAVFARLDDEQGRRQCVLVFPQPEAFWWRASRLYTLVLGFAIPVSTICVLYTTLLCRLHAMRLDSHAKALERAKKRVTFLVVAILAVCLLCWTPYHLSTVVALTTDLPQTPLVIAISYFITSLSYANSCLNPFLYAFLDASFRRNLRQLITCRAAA
The depositor's hits bear a star. Most compounds without a hit are left out; they make up all but 3.2% or so of the library.

`CN(NS(=O)(=O)c1ccc(Br)cc1)c1nc(C(F)(F)F)nc2ccccc12` gave OX1R antag-1 -17, TRPML3 agonist 2, CHO parental Ca 17, zfTRPN1 agonist 0, OX1R antag-2 63* and GPR7 antagonist -2.
For COc1ccccc1NC(=O)c1c(Nc2ccccc2C)sc(C(=O)Nc2cccc(Cl)c2)c1N the results were OX1R antag-1 8, TRPML3 agonist 0, CHO parental Ca 6, zfTRPN1 agonist 0, OX1R antag-2 9 and GPR7 antagonist 10.
For CCCCOCCCNc1ncnc2c1[nH]c1ccccc12 the results were OX1R antag-1 8, TRPML3 agonist 4, CHO parental Ca 43*, zfTRPN1 agonist 5, OX1R antag-2 52* and GPR7 antagonist 16.
`Brc1ccc2c(c1)OCCOCCOc1cc(Br)ccc1OCCOCCOCCO2` gave OX1R antag-1 72*, TRPML3 agonist 0, CHO parental Ca 57*, zfTRPN1 agonist 1, OX1R antag-2 5 and GPR7 antagonist 24.
Screening O=C(c1cc2ccc([N+](=O)[O-])cc2oc1=O)N1CCOCC1 returned OX1R antag-1 -1, TRPML3 agonist 1, CHO parental Ca -7, zfTRPN1 agonist 0, OX1R antag-2 57* and GPR7 antagonist -12.
Screening O=C(Nc1ccc(S(=O)(=O)N2CCOCC2)cc1)c1cc(-c2cc(Cl)ccc2O)n[nH]1 returned OX1R antag-1 2, TRPML3 agonist 2, CHO parental Ca 13, zfTRPN1 agonist 5, OX1R antag-2 16 and GPR7 antagonist 20*.
Screening Nc1nc(Nc2cccc(F)c2)nc2ccccc12 returned OX1R antag-1 3, TRPML3 agonist 2, CHO parental Ca -9, zfTRPN1 agonist 0, OX1R antag-2 57* and GPR7 antagonist -10.
`Cc1ccc(-n2c(SCC(=O)N(C)C3CCS(=O)(=O)C3)nc3ccccc3c2=O)c(C)c1` (centres undefined) gave OX1R antag-1 -21, CHO parental Ca -27 and OX1R antag-2 9.
Screening O=C(Nc1ccc(Cl)cn1)C1CCCN1S(=O)(=O)c1ccc(Cl)cc1 (centres undefined) returned OX1R antag-1 37, TRPML3 agonist 0, CHO parental Ca -31, zfTRPN1 agonist -2, OX1R antag-2 64* and GPR7 antagonist -6.
`O=C(c1cc2cc([N+](=O)[O-])ccc2s1)N1CCOCC1` gave OX1R antag-1 -4, TRPML3 agonist 1, CHO parental Ca -6, zfTRPN1 agonist 2, OX1R antag-2 46* and GPR7 antagonist 4.
CCOc1ccc2nc(NC(=O)c3ccc(C)o3)sc2c1 was read as OX1R antag-1 -2, CHO parental Ca -15 and OX1R antag-2 38*.
Screening CN(C)c1ccc2c3c(cccc13)C(=O)N(c1ccccc1)C2=O returned OX1R antag-1 3, TRPML3 agonist 1, CHO parental Ca 5, zfTRPN1 agonist 4, OX1R antag-2 20 and GPR7 antagonist 5.
`CS(=O)(=O)Nc1cccc(C2=NN(S(=O)(=O)c3ccc(F)cc3)C(c3cccs3)C2)c1` (centres undefined) gave OX1R antag-1 0, TRPML3 agonist 0, CHO parental Ca -3, zfTRPN1 agonist -1, OX1R antag-2 16 and GPR7 antagonist 19*.
For O=C(Nc1ccccc1)Nc1ccc(F)c([N+](=O)[O-])c1 the results were OX1R antag-1 -3, TRPML3 agonist 10, CHO parental Ca 19, zfTRPN1 agonist 20*, OX1R antag-2 42 and GPR7 antagonist 33*.
Screening COc1ccccc1N1CCN(CC(=O)Nc2nccs2)CC1 returned OX1R antag-1 -11, CHO parental Ca -4, OX1R antag-2 -12 and GPR7 antagonist -18.
Screening Cn1c(=O)oc2cc(S(=O)(=O)N3CCC(C(=O)NCc4ccccc4)CC3)ccc21 returned OX1R antag-1 -5, CHO parental Ca -3, OX1R antag-2 -1 and GPR7 antagonist -8.
`CC(=O)OCCNc1cc(SCc2ccco2)c2nonc2c1[N+](=O)[O-]` gave OX1R antag-1 -6, TRPML3 agonist 0, CHO parental Ca -1, zfTRPN1 agonist -1, OX1R antag-2 46 and GPR7 antagonist -8.
